Experiments:
Conditions in all cases: in vivo
[1] = test system: Rattus norvegicus; test: Nephrotoxicity in Sprague-Dawley rat assessed as occurrence of mild protein/cellular casts in proximal tubule at 30 mg/kg, iv every 12 hrs for 7 days; format: toxicity, organism-based; set-up: dose 30 mg/kg, route intravenous
Procedure, shortened: (§1)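 Sprague-Dawley rats (6 to 8 weeks old) were dosed for 7 days via a jugular vein cannula at 20 mg/kg/8 h (n = 9) or 30 mg/kg/12 h (n = 11), with a saline placebo group (n = 8). Kidneys were examined histologically post mortem by a blinded histologist. Lesion severity was graded 1+ (mild), 2+ (moderate) or 3+ (severe), and the number of animals showing each lesion was counted.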

[2] = test system: Rattus norvegicus; test: Nephrotoxicity in Sprague-Dawley rat assessed as occurrence of mild cortical proximal convoluted tubule necrosis at 30 mg/kg, iv every 12 hrs for 7 days; format: toxicity, organism-based; set-up: dose 30 mg/kg, route intravenous; procedure, shortened: as §1
[3] = test system: Rattus norvegicus; test: Nephrotoxicity in Sprague-Dawley rat assessed as occurrence of severe pallor of outer stripe of proximal tubule at 30 mg/kg, iv every 12 hrs for 7 days; format: toxicity, organism-based; set-up: dose 30 mg/kg, route intravenous; procedure, shortened: as §1
[4] = test system: Rattus norvegicus; test: Nephrotoxicity in Sprague-Dawley rat assessed as occurrence of mild nuclear pyknosis at 30 mg/kg, iv every 12 hrs for 7 days; format: toxicity, organism-based; set-up: dose 30 mg/kg, route intravenous; procedure, shortened: as §1
[5] = test system: Rattus norvegicus; test: Nephrotoxicity in Sprague-Dawley rat assessed as occurrence of mild interstitial nephritis at 30mg/kg, iv every 12 hrs for 7 days; format: toxicity, organism-based; procedure, shortened: as §1
[6] = test system: Rattus norvegicus; test: Nephrotoxicity in Sprague-Dawley rat assessed as occurrence of severe protein/cellular casts in proximal tubule at 150 mg/kg, iv every 12 hrs for 7 days; format: toxicity, organism-based; set-up: dose 150 mg/kg, route intravenous
[7] = test system: Rattus norvegicus; test: Nephrotoxicity in Sprague-Dawley rat assessed as occurrence of severe cortical proximal convoluted tubule necrosis at 150 mg/kg, iv every 12 hrs for 7 days; format: toxicity, organism-based; set-up: dose 150 mg/kg, route intravenous
[8] = test system: Rattus norvegicus; test: Nephrotoxicity in Sprague-Dawley rat assessed as occurrence of severe intracellular mineralization at 150 mg/kg, iv every 12 hrs for 7 days; format: toxicity, organism-based; set-up: dose 150 mg/kg, route intravenous
[9] = test system: Rattus norvegicus; test: Nephrotoxicity in Sprague-Dawley rat assessed as occurrence of severe nuclear pyknosis at 150 mg/kg, iv every 12 hrs for 7 days; format: toxicity, organism-based; set-up: dose 150 mg/kg, route intravenous
[10] = test system: Rattus norvegicus; test: Nephrotoxicity in Sprague-Dawley rat assessed as occurrence of mild protein/cellular casts in proximal tubule at 20 mg/kg, iv every 8 hrs for 7 days; format: toxicity, organism-based; set-up: dose 20 mg/kg, route intravenous; procedure, shortened: as §1
[11] = test system: Rattus norvegicus; test: Nephrotoxicity in Sprague-Dawley rat assessed as occurrence of moderate protein/cellular casts in proximal tubule at 30 mg/kg, iv every 12 hrs for 7 days; format: toxicity, organism-based; set-up: dose 30 mg/kg, route intravenous; procedure, shortened: as §1
[12] = test system: Rattus norvegicus; test: Nephrotoxicity in Sprague-Dawley rat assessed as occurrence of severe protein/cellular casts in proximal tubule at 30 mg/kg, iv every 12 hrs for 7 days; format: toxicity, organism-based; set-up: dose 30 mg/kg, route intravenous; procedure, shortened: as §1
[13] = test system: Rattus norvegicus; test: Nephrotoxicity in Sprague-Dawley rat assessed as occurrence of moderate cortical proximal convoluted tubule necrosis at 30 mg/kg, iv every 12 hrs for 7 days; format: toxicity, organism-based; set-up: dose 30 mg/kg, route intravenous; procedure, shortened: as §1
[14] = test system: Rattus norvegicus; test: Toxicity in Sprague-Dawley rat assessed as effect on food uptake at 20 mg/kg, iv every 8 hrs for 7 days; format: organism-based; set-up: dose 20 mg/kg, route intravenous
Procedure, shortened: (§2)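 Daily cage-side observations covered food and water intake, body weight, body surface temperature and general well-being. Sprague-Dawley rats (6 to 8 weeks old) were dosed via a jugular vein cannula for 7 days, with a saline placebo control. Groups were compared by analysis of variance.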

[15] = test system: Rattus norvegicus; test: Toxicity in Sprague-Dawley rat assessed as effect on food uptake at 30 mg/kg, iv every 12 hrs for 7 days; format: organism-based; set-up: dose 30 mg/kg, route intravenous; procedure, shortened: as §2
[16] = test system: Rattus norvegicus; test: Toxicity in Sprague-Dawley rat assessed as effect on water consumption at 20 mg/kg, iv every 8 hrs for 7 days; format: organism-based; set-up: dose 20 mg/kg, route intravenous; procedure, shortened: as §2
[17] = test system: Rattus norvegicus; test: Toxicity in Sprague-Dawley rat assessed as effect on water consumption at 30 mg/kg, iv every 12 hrs for 7 days; format: organism-based; set-up: dose 30 mg/kg, route intravenous; procedure, shortened: as §2
[18] = test system: Rattus norvegicus; test: Toxicity in Sprague-Dawley rat assessed as effect on body surface temperature at 20 mg/kg, iv every 8 hrs for 7 days; format: organism-based; set-up: dose 20 mg/kg, route intravenous; procedure, shortened: as §2
[19] = test system: Rattus norvegicus; test: Toxicity in Sprague-Dawley rat assessed as effect on body surface temperature at 30 mg/kg, iv every 12 hrs for 7 days; format: organism-based; set-up: dose 30 mg/kg, route intravenous; procedure, shortened: as §2
[20] = test system: Rattus norvegicus; test: Neurotoxicity in Sprague-Dawley rat assessed as decreased locomotor activity at 30 mg/kg, iv every 12 hrs for 2 days relative to control; format: toxicity, organism-based; set-up: dose 30 mg/kg, route intravenous
Procedure, shortened: (§3)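 Locomotor activity was recorded daily with a photobeam activity meter as part of a functional screening battery. Sprague-Dawley rats (6 to 8 weeks old) received 30 mg/kg/12 h via a jugular vein cannula for 7 days (n = 11), compared with saline placebo (n = 8). The treatment day was reported for each comparison.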

[21] = test system: Rattus norvegicus; test: Neurotoxicity in Sprague-Dawley rat assessed as decreased locomotor activity at 30 mg/kg, iv every 12 hrs for 6 days relative to control; format: toxicity, organism-based; set-up: dose 30 mg/kg, route intravenous; procedure, shortened: as §3
[22] = test system: Rattus norvegicus; test: Neurotoxicity in Sprague-Dawley rat assessed as effect on motor control at 20 mg/kg, iv every 8 hrs for 7 days; format: toxicity, organism-based; set-up: dose 20 mg/kg, route intravenous
Procedure, shortened: (§4)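 Motor control was tested daily by requiring each rat to walk for 5 min on a rotarod treadmill. Sprague-Dawley rats (6 to 8 weeks old) were dosed via a jugular vein cannula for 7 days, with a saline placebo control.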

[23] = test system: Rattus norvegicus; test: Neurotoxicity in Sprague-Dawley rat assessed as effect on motor control at 30 mg/kg, iv every 12 hrs for 7 days; format: toxicity, organism-based; set-up: dose 30 mg/kg, route intravenous; procedure, shortened: as §4
[24] = test system: Rattus norvegicus; test: Neurotoxicity in Sprague-Dawley rat assessed as effect on forelimb grip strength at 30 mg/kg, iv every 12 hrs for 7 days; format: toxicity, organism-based; set-up: dose 30 mg/kg, route intravenous
Procedure, shortened: (§5)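 Forelimb grip strength was tested daily using a horizontal retort stand. Each rat had to hang from the horizontal beam holding its own body weight to pass. Rats (Sprague-Dawley, 6 to 8 weeks old) were dosed via a jugular vein cannula for 7 days, with a saline placebo control.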

[25] = test system: Rattus norvegicus; test: Neurotoxicity in Sprague-Dawley rat assessed as effect on forelimb grip strength at 20 mg/kg, iv every 8 hrs for 7 days; format: toxicity, organism-based; set-up: dose 20 mg/kg, route intravenous; procedure, shortened: as §5

COLISTIMETHATE SODIUM
Activity [1]: Toxic
Activity [2]: Toxic
Activity [3]: Toxic
Activity [4]: Toxic
Activity [5]: Toxic
Activity [6]: Toxic
Activity [7]: Toxic
Activity [8]: Toxic
Activity [9]: Toxic
Activity [10]: Toxic
Activity [11]: Toxic
Activity [12]: Toxic
Activity [13]: Toxic
Activity [14]: Non-toxic
Activity [15]: Non-toxic
Activity [16]: Non-toxic
Activity [17]: Non-toxic
Activity [18]: Non-toxic
Activity [19]: Non-toxic
Activity [20]: Toxic
Activity [21]: Toxic
Activity [22]: Non-toxic
Activity [23]: Non-toxic
Activity [24]: Non-toxic
Activity [25]: Non-toxic

Reference: ChEMBL document CHEMBL1255273, “Subacute toxicity of colistin methanesulfonate in rats: comparison of various intravenous dosage regimens” (Antimicrob Agents Chemother, 2008)
